Source: PubChem BioAssay
GSIS activator: GLuc luminescence reporter in INS-1E cells, primary screen for activators of glucose-dependent secretion of insulin | INS-1E GLuc reporter insulin secretion, 2-3 h | activation, % at 16.6 µM | 370,000 compounds, 0.61% hits | AID 743287, 2014;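 active means lowest replicate activation of at least 40%, so every replicate reaches that level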
miR122 inh: miR-122 Renilla sensor signal increase in Huh7, primary screen, miR-122 inhibitor project, cell-based, single point, plate reader; activation (reporter increase), % at 12.5 µM; Huh7 miR-122 Renilla luciferase sensor, 48 h; neutral wells = 0, positive control = 100; 340,000 compounds, 0.3% hits; AID 602342, 2012;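 active means mean replicate activation score at least 90 and every replicate individually at or above 90; inconclusive means only one of the two criteria met; inactive means neither criterion met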;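 further: higher luciferase means less miR-122 activity so hits act as miR-122 inhibitors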
E-selectin induc: E-selectin induction in HUVECs, primary screen, imaging, HUVEC, immunofluorescence imaging, single point; AID 686992, 2013; 260,000 compounds, 0.37% hits; P16581; normalized: neutral wells 0, TNF-alpha wells 100; activation, % at 7.58 µM;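 active means mean E-selectin-positive cell signal at least 10% of the positive control, reached in at least 60% of replicates, without over 20% cell loss; inconclusive means no rule given, readout overlaps actives, possibly toxicity-flagged; inactive means the rest, including those meeting only one limit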
Target sequence (P16581 whole entry, looked up): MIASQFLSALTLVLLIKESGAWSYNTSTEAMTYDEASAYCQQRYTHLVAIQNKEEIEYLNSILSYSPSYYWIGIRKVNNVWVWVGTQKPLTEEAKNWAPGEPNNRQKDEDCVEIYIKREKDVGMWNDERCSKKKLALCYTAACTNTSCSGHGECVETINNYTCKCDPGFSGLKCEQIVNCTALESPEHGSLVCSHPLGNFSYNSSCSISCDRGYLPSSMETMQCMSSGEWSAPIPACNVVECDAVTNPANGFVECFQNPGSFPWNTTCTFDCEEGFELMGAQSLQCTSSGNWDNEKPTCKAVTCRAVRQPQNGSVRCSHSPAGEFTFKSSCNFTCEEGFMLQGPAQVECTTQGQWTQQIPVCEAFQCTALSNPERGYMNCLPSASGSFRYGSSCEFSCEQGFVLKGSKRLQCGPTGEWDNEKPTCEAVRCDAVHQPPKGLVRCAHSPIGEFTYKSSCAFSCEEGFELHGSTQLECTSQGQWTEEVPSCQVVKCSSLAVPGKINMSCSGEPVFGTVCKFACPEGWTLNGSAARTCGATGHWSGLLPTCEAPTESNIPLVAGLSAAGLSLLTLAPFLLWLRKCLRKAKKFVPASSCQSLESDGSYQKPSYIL
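material = human umbilical vein endothelial cells (HUVEC), E-selectin induction | quantity = 3,000 cells/well | medium = EGM-2 growth medium on 0.1% gelatin-coated wells | technique = immunofluorescence imaging | read-out basis = % PE-positive cells | control set = TNF-alpha positive control, DMSO neutral control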
DENV2 CPE rescue: inhibitors of DENV2 cytopathic effect, primary screen, cell-based, plate reader, single concentration. DENV2-infected cells, cytopathic effect rescue. CPE inhibition, % at 9.99 µM. 350,000 compounds, 1.7% hits. AID 651640, 2012; in the data active means CPE inhibition above about 20%, passing the limit was not always enough; inconclusive means no clear call, values can overlap the other calls; tested in BHK-21 cells
ERAP1 inh: human ERAP1 aminopeptidase inhibitors, primary screen, biochemical, single point, plate reader; recombinant ERAP1, Leu-AMC fluorescence, 60 min; inhibition, % at 10.7 µM; 340,000 compounds, 0.15% hits; AID 652197, 2013;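 active means mean replicate inhibition of at least 30%, or all replicates individually reaching that 30% level; inactive means mean below 30% and not every replicate reaching it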
CFTR F508del cor: F508del CFTR correction, initial screen, CFBE line, single point. AID 720511, 2013. activity (quench increase), % at 7.58 µM. 350,000 compounds, 0.36% hits. CFBE cells, YFP halide quenching; stimulated with forskolin plus potentiator P3; % fluorescence drop versus neutral controls;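 active means mean added fluorescence quench of at least 8% versus neutral control, with both replicates also reaching 8%; inconclusive means only one of the mean or replicate conditions met; inactive means mean below 8% and not both replicates reaching 8%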;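 further: cells transiently co-express mutant CFTR-F508del with the halide-sensitive YFP; corrector assay measuring rescue of mutant channel to the surface after 24 h compound exposure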
Of the large screens only hits and unclear results are named; the others gave an inactive call; [ ] = another dose, or the depositor's remark. Most compounds without a hit are left out; they make up all but 2.6% or so of the library.

O=C(NCC[C@H]1CC[C@@H](NC(=O)C2CC2)[C@@H](CO)O1)c1cnccn1	none (no result: miR122 inh)
CNC[C@H]1Oc2ccccc2C(=O)N(C)C[C@@H]1C	none (no result: miR122 inh, E-selectin induc, DENV2 CPE rescue, ERAP1 inh, CFTR F508del cor)
O=C(CCC(=O)N1CCOc2ccc(Cl)cc21)N1CCN(c2ccccn2)CC1	CFTR F508del cor 8.3
C[C@@H]1CN([C@H](C)CO)C(=O)c2cccc(NC(=O)c3ccc(-c4nccs4)cc3)c2O[C@@H]1CN(C)Cc1ccc(Cl)c(Cl)c1	DENV2 CPE rescue inconclusive
C[C@@H]1CN([C@H](C)CO)S(=O)(=O)c2ccc(C#CC3(O)CCCC3)cc2O[C@H]1CN(C)C(=O)c1ccccc1	DENV2 CPE rescue inconclusive
CO[C@@H]1CN(C)C(=O)c2cc(NS(C)(=O)=O)ccc2OC[C@H](C)N(S(C)(=O)=O)C[C@@H]1C	none (no result: miR122 inh, ERAP1 inh)
CC(=O)Nc1ccc(Nc2nnc(-c3ccc(C)c(S(N)(=O)=O)c3)c3ccccc23)cc1	none (no result: miR122 inh)
CC(C)OCCCNC(=O)c1c(N)n(/N=C/c2ccccn2)c2nc3ccccc3nc12	GSIS activator 76 (no result: E-selectin induc, DENV2 CPE rescue, ERAP1 inh, CFTR F508del cor)
COc1ccc(NC(=O)Nc2ccc3c(c2)CC(=O)N([C@@H](C)CO)C[C@H](C)[C@H](CN(C)C(=O)NC(C)C)O3)cc1	none
COc1ccc(-[n+]2c(C)cc(/C=C3\Sc4ccccc4N3C)cc2C)cc1	none (no result: miR122 inh, E-selectin induc)
O=C(NCCc1ccccc1)c1ccccc1NC(=O)C1CCCCC1C(=O)O (stereo unspecified)	DENV2 CPE rescue 44 (no result: miR122 inh)
COc1cccc(S(=O)(=O)N[C@H]2CC[C@@H](CCNC(=O)Cc3ccncc3)O[C@H]2CO)c1	none (no result: miR122 inh)
CCCCOc1ccc(S(=O)(=O)Nc2ccc(NC(C)=O)cc2)cc1	miR122 inh 205 (no result: GSIS activator, E-selectin induc, DENV2 CPE rescue, ERAP1 inh, CFTR F508del cor)
O=C(Nc1ccc(F)cc1)N[C@@H]1CC[C@@H](CCn2cc(-c3ccc(F)cc3)nn2)O[C@H]1CO	DENV2 CPE rescue 22 (no result: miR122 inh)
O=C(C[C@@H]1C[C@H]2c3cc(NC(=O)C4CCC4)ccc3O[C@H]2[C@@H](CO)O1)NC1CCCCC1	none
CC(C)(C(=O)N1CCC1(C)C(=O)NS(=O)(=O)c1cccc(F)c1)c1ccccc1 (stereo unspecified)	none (no result: GSIS activator)
CC1CCCC(C)N1C(=O)CSc1nc2c(c(=O)n(C)c(=O)n2C)n1C (stereo unspecified)	E-selectin induc 27, DENV2 CPE rescue inconclusive
C[C@H](CO)N1C[C@H](C)[C@H](CN(C)S(C)(=O)=O)Oc2ccc(NC(=O)CCCCCC(=O)Nc3ccccc3N)cc2CC1=O	none
Cc1ccc(S(=O)(=O)Nc2ccc3c(c2)C(=O)N([C@H](C)CO)C[C@H](C)[C@@H](CN(C)S(=O)(=O)c2ccccc2)O3)cc1	DENV2 CPE rescue 39
Cc1c(C(=O)Nc2c(F)cccc2F)sc2ncn(CC(=O)N3CCCCC3)c(=O)c12	none (no result: E-selectin induc)
COc1cc(N2C(=O)C=CC2=O)c(OC)cc1Cl	ERAP1 inh 35 (no result: GSIS activator)
C[C@@H]1CCCCO[C@@H](CN(C)C(=O)c2ccccc2)[C@@H](C)CN([C@H](C)CO)C(=O)c2cc(NC(=O)CCC(F)(F)F)ccc2O1	DENV2 CPE rescue 93
C[C@@H]1CN([C@@H](C)CO)S(=O)(=O)c2ccc(Br)cc2O[C@@H]1CN(C)C(=O)C1CCC1	none (no result: DENV2 CPE rescue, ERAP1 inh)
Cc1ccc(-c2nnc(Nc3ccc4c(c3)OCO4)c3ccccc23)cc1S(N)(=O)=O	miR122 inh 180 (no result: GSIS activator, E-selectin induc)
O=C(N[C@H]1CC[C@H](CCNS(=O)(=O)c2cccc(Cl)c2)O[C@@H]1CO)c1ccncc1	none
CCC(=O)N1CC2(C1)[C@H](c1ccc(-c3cccc(C)c3)cc1)[C@@H](CO)N2S(C)(=O)=O	none (no result: miR122 inh)
O=C1CCCC/C=C\C[C@H](CC(=O)N(CCO)Cc2ccccc2)C(=O)N[C@@H](Cc2ccccc2)CO1	none (no result: miR122 inh, E-selectin induc)
CCC(=O)N1C[C@@H](C)[C@@H](OC)CN(C)C(=O)c2ccc(NC(=O)Nc3ccc(Cl)cc3)cc2OC[C@H]1C	DENV2 CPE rescue 80 (no result: miR122 inh, ERAP1 inh)
C[C@@H]1CCCCO[C@@H](CN(C)Cc2ccncc2)[C@H](C)CN([C@H](C)CO)C(=O)c2cc(NC(=O)c3ccccc3)ccc2O1	none
COc1cc(NS(=O)(=O)c2ccc(OC)c(C)c2C)c(OC)cc1Cl	miR122 inh 272 (no result: GSIS activator, E-selectin induc, DENV2 CPE rescue, ERAP1 inh, CFTR F508del cor)
O=S(=O)(Nc1cccc(-c2ccc(N3CCOCC3)nn2)c1)c1cc(Cl)ccc1Cl	none (no result: miR122 inh)
NC(=O)CC(NC(=O)Cc1ccc(Cl)cc1)c1ccc(NC2CCN(Cc3ccccc3)CC2)c([N+](=O)[O-])c1 (stereo unspecified)	DENV2 CPE rescue 61 (no result: miR122 inh)
CCCC(=O)Nc1ccc2c(c1)C(=O)N(C)C[C@H](OC)[C@H](C)CN(Cc1ccc(-c3ccccn3)cc1)[C@@H](C)CO2	DENV2 CPE rescue 28 (no result: miR122 inh)
CCCC(=O)Nc1ccc2c(c1)OC[C@H](C)N(Cc1ccccc1)C[C@H](C)[C@@H](OC)CN(C)C2=O	DENV2 CPE rescue 32 (no result: miR122 inh)
C#CCN1C=C(C(=O)OCC)C(C)N(Cc2ccccc2I)S1(=O)=O (stereo unspecified)	DENV2 CPE rescue 74
Cc1ccc(S(=O)(=O)Nc2ccc3c(c2)C(=O)N([C@@H](C)CO)C[C@H](C)[C@H](CN(C)C(=O)Nc2ccc(F)cc2)OCCCC[C@@H](C)O3)cc1	miR122 inh 94[16.7 µM] (no result: E-selectin induc)
NC(=O)CC(NC(=O)Cc1ccc(Cl)cc1)c1ccc(NCCOc2ccccc2)c([N+](=O)[O-])c1 (stereo unspecified)	none (no result: GSIS activator, miR122 inh)
CCCNC(=O)N1CCC2(CC1)CN(Cc1cccc(F)c1)[C@H](CO)c1[nH]c3cc(OC)ccc3c12	none (no result: miR122 inh)
O=C1c2ccccc2C(Nc2ccc(F)c(Cl)c2)N1Cc1ccco1 (stereo unspecified)	DENV2 CPE rescue 36 (no result: GSIS activator)
Cn1c(Cn2c(=O)sc3ccccc32)nnc1SCC(=O)NCc1ccco1	none (no result: E-selectin induc)
O=C(Nc1ccnn1C1CCN(C2CCC2)CC1)c1ccccc1Cl	GSIS activator 64.5
CCOC(=O)CC1(C)OCC(C[N+]2(C)CCCCC2)O1 (stereo unspecified)	ERAP1 inh 96 (no result: miR122 inh)
Cc1ccccc1NS(=O)(=O)c1cccc(-c2nnc(-c3ccccc3)o2)c1	none (no result: GSIS activator, E-selectin induc, DENV2 CPE rescue, ERAP1 inh, CFTR F508del cor)
